How the values were obtained:
[1] = target: 3',5'-cyclic-AMP phosphodiesterase 4B (Homo sapiens, UniProt Q07343); test: Inhibition of PDE4B (unknown origin) assessed as hydrolysis of [3H]-cGMP into [3H]-GMP incubated for 30 mins by scintillation of proximity assay; conditions: in the assay text read “[3H]-cAMP into [3H]-AMP” for “[3H]-cGMP into [3H]-GMP”
Procedure, shortened: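 Scintillation proximity assay of [3H]-cAMP or [3H]-cGMP hydrolysis to [3H]-AMP or [3H]-GMP. Enzyme was diluted to 1–2 nM in 50 mM Tris pH 7.5, 8.3 mM MgCl2 and 1.7 mM EGTA. Reaction was started by adding enzyme, test solution and radiolabelled substrate, then incubated at 30 °C for 30 min and stopped with SPA beads. Run in duplicate.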

[2] = test system: Mus musculus; test: Antiinflammatory activity against PMA-induced ICR mouse ear oedema model assessed as reduction in ear swelling at 1 mg/ear topically administered and measured after 4 hrs; format: functional
Procedure, shortened: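 Male ICR mice, 8 weeks old. The sample was applied topically to the right ear at 1.0 mg/ear in ethanol before PMA. After 4 h the mice were killed by cervical dislocation and both ears were measured with a micrometer. Oedema was the thickness difference between the ears; inhibition was the percent reduction versus the model group.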

[3] = Phototoxicity in albino guinea pig assessed as erythema and edema topical treatment irradiated with 4.2 mw/cm2 UVA for 40 mins and measured after 72 hrs day of light irradiation by H and E staining based microscopic analysis; parameters: species or system Cavia porcellus; conditions: topical_or_ocular
Procedure, shortened: (§1)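 Albino guinea pigs (250–300 g) were randomized into 5 groups. Four 2 cm × 2 cm depilated areas beside the spine were prepared 24 h before dosing, and 0.2 mL of test substance was applied. Animals were restrained and exposed to UVA for 40 min. Erythema, eschar and oedema were scored visually at 1, 24, 48 and 72 h. Skin taken at 72 h was formalin-fixed, H&E-stained and read by a pathologist.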

[4] = Phototoxicity in albino guinea pig assessed as erythema and edema topical treatment irradiated with 4.2 mw/cm2 UVA for 40 mins and measured after 24 hrs day of light irradiation by H and E staining based microscopic analysis; parameters: species or system Cavia porcellus; conditions: topical_or_ocular; procedure, shortened: as §1
[5] = Phototoxicity in albino guinea pig assessed as infiltration of inflammatory cells at 10 mg/kg topical treatment irradiated with 4.2 mw/cm2 UVA for 40 mins and measured after 24 hrs day of light irradiation by H and E staining based microscopic analysis; format: organism-based, Cavia porcellus; conditions: in vivo, topical_or_ocular, in the assay text read “72 hrs” for “24 hrs”; procedure, shortened: as §1
[6] = Phototoxicity in albino guinea pig assessed as necrosis at 10 mg/kg topical treatment irradiated with 4.2 mw/cm2 UVA for 40 mins and measured after 24 hrs day of light irradiation by H and E staining based microscopic analysis; format: organism-based, Cavia porcellus; conditions: in vivo, topical_or_ocular, in the assay text read “72 hrs” for “24 hrs”; procedure, shortened: as §1

Chain of 3',5'-cyclic-AMP phosphodiesterase 4B (Q07343 whole entry): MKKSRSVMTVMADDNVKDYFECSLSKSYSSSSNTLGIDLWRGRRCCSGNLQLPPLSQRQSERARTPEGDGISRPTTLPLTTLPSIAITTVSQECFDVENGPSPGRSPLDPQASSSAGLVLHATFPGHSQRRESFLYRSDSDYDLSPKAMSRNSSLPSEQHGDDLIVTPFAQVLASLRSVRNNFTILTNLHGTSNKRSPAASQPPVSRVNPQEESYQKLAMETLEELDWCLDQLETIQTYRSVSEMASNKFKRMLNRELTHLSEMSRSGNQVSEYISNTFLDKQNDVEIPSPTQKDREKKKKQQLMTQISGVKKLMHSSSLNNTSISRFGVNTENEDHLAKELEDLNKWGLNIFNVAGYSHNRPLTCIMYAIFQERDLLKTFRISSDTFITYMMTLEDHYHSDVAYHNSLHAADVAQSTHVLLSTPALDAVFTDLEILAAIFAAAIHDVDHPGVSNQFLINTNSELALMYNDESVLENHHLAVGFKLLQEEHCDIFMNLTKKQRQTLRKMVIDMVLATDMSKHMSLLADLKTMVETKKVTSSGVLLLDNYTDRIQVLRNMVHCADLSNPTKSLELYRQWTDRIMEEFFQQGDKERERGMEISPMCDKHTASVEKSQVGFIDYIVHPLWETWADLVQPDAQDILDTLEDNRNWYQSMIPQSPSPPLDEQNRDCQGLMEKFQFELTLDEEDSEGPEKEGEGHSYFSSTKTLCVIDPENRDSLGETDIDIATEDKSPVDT

Compound	IC50 [1]	inhibition (INH) [2]	other results
COC(=O)c1cnn2ccc(Oc3ccc4c(c3)COB4O)nc12	46.2 nM	–	–
COc1c2occc2cc2ccc(=O)oc12 [METHOXSALEN]	–	–	Activity [3]: Non-Toxic; Activity [4]: Toxic; Activity [5]: Toxic; Activity [6]: Toxic
OB1OCc2cc(Oc3ccc4c(C(F)(F)F)cccc4n3)ccc21	6.42 nM	58.05%	–

Now from value to molecule, other results behind:

IC50 [1]	Compound	inhibition (INH) [2]	other results
8.25 nM	COC(=O)c1cc(Oc2ccc3c(c2)COB3O)nc2ccccc12	30.6%	–
124 nM	O=C(O)c1cccc2nc(Oc3ccc4c(c3)COB4O)ccc12	45.76%	–
65.5 nM	CC1(C)CC(=O)c2ccc(Oc3ccc4c(c3)COB4O)cc2O1	–	–
18.9 nM	O=c1ccoc2cc(Oc3ccc4c(c3)COB4O)ccc12	–	–
6.44 nM	COC(=O)c1cccc2nc(Oc3ccc4c(c3)COB4O)ccc12	55.62%	–
